# Reference: the RNAGym collection of RNA variant scans (doi:10.1126/science.aae0568)
# Variants at the floor of the assay were thinned out.
# B1: tRNA (parent)
# chain: GUUCCGUUGGCGUAAUGGUAACGCGUCUCCCUCCUAAGGAGAAGACUGCGGGUUCGAGUCCCGUACGGAACG
# Variants of: B1
# Test: yeast fitness relative to wild type (ratio to wild type); higher = fitter; tRNA-Arg(CCU), competitive growth, 37 C, YPD
# Outline: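 Changes in genotype frequencies gave Darwinian fitness relative to wild type. Frequencies were read by 100-nucleotide paired-end sequencing of gene amplicons before and after pooled Saccharomyces cerevisiae strains, carrying tRNA-Arg(CCU) gene variants at the native locus, were competed in YPD at 37°C for 24 hours in six replicates. A genotype was kept only with ≥ 100 starting reads, and estimates < 0.5 were set to 0.5.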
row,Variant,yeast fitness
1,GUUCCCUUGGCGUAAUGGUAACGUGUCUCCCUCCUAAGGAGAAGAGUGCGGGUUCGAGUCCCGUACGGAACG,0.586
2,GUUCCGUUGGCGUAAUGGUAACGCGUCUCCCUCCUAAGGAGCAGACUGCGGGUUCGAGUCCUGUACGGUACG,0.689
3,GUUCCGUUGGCGGAAUGGUAACGCGUCUCCCUCCUAAGGAGAAGAUUGCGGGUUCGAGUCCCGUGCGGAACG,0.773
4,GUUCCGUUGGCGUGAUGGUAACGCGUCUCUCUCCUAAGGAGAAGUCUGCGGGUUCGAGUCCCGUACGGAACG,0.675
5,GUUCCGUUGGCGUAAUGCUAACGCGUCUCCCUGCUCAGGAGAAGAAUGCGGGUUCGAGUCCCGUACGGAACG,≤ 0.5
6,GUUCCCUUGGCGUAAUGGUAACGCGUCUCCCUCCUAAGGAGACGACUGCGGGUUCGAGUCCCGUACGGAACG,0.739
7,GUUCCGUUGGCGUAAUGGCAACGCGUCUCCCUAGUAAGGAGAAGACUGCGGGUUCGAGUCCCGUACGGAACG,≤ 0.5
8,GUUCCGUCGGCGUAAUGGUAAUGCGUCUCCUUCCUAAGGAGAAGACUGCGGGUUCGAGUACCGUACGGAACG,≤ 0.5
9,GUUCCGUUGGCGUAAUGGUAACGCGUCUCCCUCCUAAGGAGAAGACUGCGGGUACGAGUCCCGUGCGGAACG,0.584
10,GUUCCGUUGGCGUAAUGGUAACGCGUCUCCCUGCUAAGGAGUAGGCUGCGGGUUCGAGUCCCGUACGGAACG,≤ 0.5
11,GUUCCGUUGGCGUAAUGGUAACGCGUCUCCCUCCUAUGGAGAAGACUGCGGGUUCGAGUCUCGUACGGAACG,0.771
12,GUUCCGUUGGCGUAAUGGUAACGCGUCUCCCUCCUAAGGAGAGGACUGCGGGUUCGAGUCCCGUCCGGAACG,0.79
13,GUUCCGUUGGCGUAACGGUAACGCGCCUCCCUCCUAAGGAGAAGACUGCGGGUUCGAAUCCCGUACGGAACG,1.11
14,GUUGCAUUGGCGUAAUGGUAACGCGUCUCACUCUUAAGGAGAAGAUUGCGGGUUCGAGUCCCGUACGGAACG,≤ 0.5
15,GUUCCGUUGGCGUAAAGGUUACGCGUCUCCCUCCCAAGCAGCAGACUACGGGUUCGAGUCCCGUACGGAACG,≤ 0.5
16,GUUCCGUUGGCGUAAUGGUAACGCGUCUCCCAUCUAAGGAGAAGACUGCGGAUUCGAGUCCCGUACGGAACG,0.597
17,GUUCCGUUGGCGUAUUGGUAACGCGUCUCCCUCCUAAGGGGGAGACUGCGGGUUCGUGUCCGGUAUGGAACG,≤ 0.5
18,GUUCCGUAGGCGUAAUGGUAACGCAUCUCCCUCCUAAGGCGAAGAUUGCGGGUUCGAGUCCCGUACGGAACG,0.598
19,GUCCCAUUGGCGUAAUGCUAACGCGUCUCUUUCCUAAGGAGAAGACUGCGGGUUCGAGUCCCGUUCGGAACG,≤ 0.5

row,Variant,yeast fitness
1,GUUCCGUUGGCGUAAUGGUAACGCGUCUCCGUCCUAAGGAGAAGUCAGCGGGUUCGAGUCCCGUACGGAACG,0.521
2,GUUCCGUUGGGGUAAUGGUAACGCGUCUUCCUCCUAAGGAGAAGACUGCGGGUUCGAGUCCCGUAAGGAACG,≤ 0.5
3,GUUCCCUUGGCGUAAUGGUAACGCGUCUCCCUCCUAAGCAGAAGACUGCGGGUUGGAGUCCCGUACGGAACG,≤ 0.5
4,GUUCCGUUGGCGUGCUGGUAACGCGCCUCCCUCCGAAGGAGAAGACUGGGGGUUCGAGUCCCGUACGGAACG,≤ 0.5
5,GUUCCGUUGGCGUGAUGGUACCGCGUCUCCCUCCUCAGGAGAUGACUGCGGGUUCGAGUCCCGUACUGAACG,≤ 0.5
6,GUUGUGUUGGCGUAAUGGUAACGCGUCUCCCUCCUAAGGAGAAGACUGAGGGUUCGAGUCCCGUACGGAACG,≤ 0.5
7,GUUCCGUUGGCGUCAUGGUAACGCGUCUCCCUCGUAAGGAGAAGACUGCGGGUUCGUGUCCCGUACGGAACG,0.518
8,GUUCCGUUGGCGUAAUGGUAACGCGUCUCCCACCUAAGAAGAAGACUGCGGGUUCGAGUCCCAUACGGAACG,≤ 0.5
9,GUUCCGUUGGCGUAAUGGUAACGCGUCUCCCUCCACAGGAGAAGACUGCGGGUUCGAGUCCCGUAAGGAACG,≤ 0.5
10,GUUCCCUUGGCGUAAUGGUAACGGGUCUCCCUCUUAAGGAGAAGACUGCGGGCUGGAGUCCAGUACGGAACG,0.557
11,GUUCCGUUGGCGUACAGGUAACGCGUCUCCGUCUUAAGGAGAAGACUGCGGGUUCGAGUCCCGUACGGUACG,≤ 0.5
12,GUUGCGUCGGCGUAAUGGUAACGUGUCUCCCUCCUAAGGAGAGGACUGCGGGUUCGAGUCCCGUACGGAACG,0.527
13,GUUCCGUUGGCGACAUGGUAAAGCGUCUCCAUCCUAGGGAGAAGACUGCGGGUUUGGGUCCCGUACGGAACG,≤ 0.5
14,GUUCCGUUGGUGUAAUGGUAACGCGUCUCCCUCCUAAGGAGAAGACUGCGGGUUCGUGUCCCGUACGGACCG,0.512
15,GUUCCGUUGGCGUAAUGGUAACGCGCCUCCCUCCUAUGGAGAAGACCGCGGGUACGAGUCCCGUACGGAACG,≤ 0.5
16,GUUCCGUUGGCGUAAUGGUAACGCGUCUCCCUCCUAAGGACCAGACUGCGGGUUCGAGUCCCGUACGGAACG,0.565
17,GGUCCAUUGGCGUAAUGGUAACGCGUGUCCCUCCUAAGGAGAAGACUGCGGGUCCGAGUCCUGUACGGAACG,≤ 0.5
18,GUUCCGUUGGCGUAAUGGUAUCGCGUCUCCCUCCUAAGGAAAAGACUGCGGGUUCGCGUCCCGUACGGAACG,≤ 0.5
19,GUUCCGUUGGCGUAAUCGUAACGCGUCUCCCUCCUAAGGAGAAGACUGCGGGUUCGAGUCCCGUACGGUACG,0.624
